# From ChEMBL document CHEMBL3792364, “Identification and biological activity of 6-alkyl-substituted 3-methyl-pyridine-2-carbonyl amino dimethyl-benzoic acid EP4 antagonists” (Bioorg Med Chem Lett, 2016)
# Active and inactive are the calls of the source. The rule behind the calls is not given here.
# What was measured:
# [1] = Clearance in dog at 1 mg/kg, iv; type: ADME, organism-based, Canis lupus familiaris; settings: in vivo
# Summary of the method: (§1)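 Rat and dog given single iv dose of 1 mg/kg and oral dose of 5 mg/kg. Oral AUC, Cmax and half-life and iv clearance were derived from plasma levels.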
# Cytochrome P450 2C9 [2] = target: T1, Cytochrome P450 2C9 (Homo sapiens, UniProt P11712); assay: Inhibition of CYP2C9 (unknown origin); type: ADME
# T1 sequence (P11712 whole entry): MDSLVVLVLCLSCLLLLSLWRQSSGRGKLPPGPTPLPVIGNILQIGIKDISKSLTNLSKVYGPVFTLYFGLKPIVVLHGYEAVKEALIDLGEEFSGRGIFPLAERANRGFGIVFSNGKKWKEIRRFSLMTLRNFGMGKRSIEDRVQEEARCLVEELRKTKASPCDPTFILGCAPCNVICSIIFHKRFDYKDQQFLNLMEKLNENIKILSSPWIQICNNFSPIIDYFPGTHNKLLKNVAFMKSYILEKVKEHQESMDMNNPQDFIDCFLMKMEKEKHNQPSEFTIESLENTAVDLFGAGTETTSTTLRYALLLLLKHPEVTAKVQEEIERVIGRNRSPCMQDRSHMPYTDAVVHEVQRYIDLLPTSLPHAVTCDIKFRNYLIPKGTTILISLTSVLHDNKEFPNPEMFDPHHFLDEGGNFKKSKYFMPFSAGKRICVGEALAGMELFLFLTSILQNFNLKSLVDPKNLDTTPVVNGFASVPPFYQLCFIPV
# Summary of the method: (§2)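 Inhibition of CYP1A2, 2B6, 2C19, 2C8, 2C9, 2D6 and 3A4 tested in vitro at concentrations up to 10 µM.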
# [3] = target: Prostaglandin D2 receptor (Homo sapiens) (UniProt Q13258); assay: Inhibition of prostaglandin DP1 receptor (unknown origin) at 10 uM
# Summary of the method: (§3)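 Off-target selectivity panel covering 13 receptors, four ion channels, one transporter and one enzyme, plus prostanoid DP1, FP, IP and TP receptors and COX-1/2. Test concentration 10 µM.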
# [4] = Half life in rat at 5 mg/kg, po; type: ADME, organism-based; settings: in vivo; summary of the method: as §1
# Cytochrome P450 2C9 [5] = target: T1, Cytochrome P450 2C9; assay: Inhibition of CYP2C9 (unknown origin) at 10 uM; type: ADME; summary of the method: as §2
# Cytochrome P450 2C19 [6] = target: T2, Cytochrome P450 2C19 (Homo sapiens, UniProt P33261); assay: Inhibition of CYP2C19 (unknown origin) at 10 uM; type: ADME; summary of the method: as §2
# T2 sequence (P33261 whole entry): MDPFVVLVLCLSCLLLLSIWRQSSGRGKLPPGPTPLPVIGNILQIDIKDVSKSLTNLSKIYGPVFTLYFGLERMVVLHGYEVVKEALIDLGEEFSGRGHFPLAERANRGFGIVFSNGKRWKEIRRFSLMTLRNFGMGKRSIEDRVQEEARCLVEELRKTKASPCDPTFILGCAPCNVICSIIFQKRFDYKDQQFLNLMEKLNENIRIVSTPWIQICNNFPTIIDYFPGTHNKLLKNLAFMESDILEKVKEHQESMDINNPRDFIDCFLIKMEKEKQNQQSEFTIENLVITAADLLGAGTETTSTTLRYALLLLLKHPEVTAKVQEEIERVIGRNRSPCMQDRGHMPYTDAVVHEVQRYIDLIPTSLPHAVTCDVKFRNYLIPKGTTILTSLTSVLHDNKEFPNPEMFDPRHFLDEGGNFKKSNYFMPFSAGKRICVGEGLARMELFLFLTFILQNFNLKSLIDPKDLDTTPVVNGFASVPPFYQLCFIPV
# [7] = target: Prostaglandin G/H synthase 2 (Homo sapiens) (UniProt P35354); assay: Inhibition of COX2 (unknown origin) at 10 uM; summary of the method: as §3
# Rattus norvegicus [8] = assay: Antiinflammatory activity in orally dosed rat MIA model assessed as inhibition of differential weight bearing measured 30 mins post dose by incapacitance test; type: functional, organism-based
# Summary of the method: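 MIA 0.3 mg in 50 µL saline injected into right knee and saline into left knee of rats on day 0. Day 12: randomized, single oral dose in 10% acacia in water plus 0.05% antifoam at 0.3–10 mg/kg, with diclofenac 5 mg/kg. Hind-limb weight distribution measured by incapacitance tester 30 min post dose. n = 5/group, Dunnett's test versus vehicle.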
# [9] = AUC in rat at 5 mg/kg, po; type: ADME, organism-based; settings: in vivo; summary of the method: as §1
# Cytochrome P450 2D6 [10] = target: T3, Cytochrome P450 2D6 (Homo sapiens, UniProt P10635); assay: Inhibition of CYP2D6 (unknown origin) at 10 uM; type: ADME; summary of the method: as §2
# T3 sequence (P10635 whole entry): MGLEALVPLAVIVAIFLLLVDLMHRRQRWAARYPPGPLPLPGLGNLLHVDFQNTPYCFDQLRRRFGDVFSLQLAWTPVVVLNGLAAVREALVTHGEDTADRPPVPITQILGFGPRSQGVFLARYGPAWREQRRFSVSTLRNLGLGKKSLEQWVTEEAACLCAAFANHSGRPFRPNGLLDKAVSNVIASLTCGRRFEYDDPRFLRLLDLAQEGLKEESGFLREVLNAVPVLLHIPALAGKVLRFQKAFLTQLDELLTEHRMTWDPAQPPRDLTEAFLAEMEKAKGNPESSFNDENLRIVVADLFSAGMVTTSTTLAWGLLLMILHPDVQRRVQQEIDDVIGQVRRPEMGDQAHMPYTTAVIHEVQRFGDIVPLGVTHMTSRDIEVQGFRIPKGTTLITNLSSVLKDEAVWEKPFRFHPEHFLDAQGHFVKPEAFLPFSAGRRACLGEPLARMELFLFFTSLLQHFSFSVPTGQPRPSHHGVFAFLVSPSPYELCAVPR
# Cytochrome P450 1A2 [11] = target: T4, Cytochrome P450 1A2 (Homo sapiens, UniProt P05177); assay: Inhibition of CYP1A2 (unknown origin) at 10 uM; type: ADME; summary of the method: as §2
# T4 sequence (P05177 whole entry): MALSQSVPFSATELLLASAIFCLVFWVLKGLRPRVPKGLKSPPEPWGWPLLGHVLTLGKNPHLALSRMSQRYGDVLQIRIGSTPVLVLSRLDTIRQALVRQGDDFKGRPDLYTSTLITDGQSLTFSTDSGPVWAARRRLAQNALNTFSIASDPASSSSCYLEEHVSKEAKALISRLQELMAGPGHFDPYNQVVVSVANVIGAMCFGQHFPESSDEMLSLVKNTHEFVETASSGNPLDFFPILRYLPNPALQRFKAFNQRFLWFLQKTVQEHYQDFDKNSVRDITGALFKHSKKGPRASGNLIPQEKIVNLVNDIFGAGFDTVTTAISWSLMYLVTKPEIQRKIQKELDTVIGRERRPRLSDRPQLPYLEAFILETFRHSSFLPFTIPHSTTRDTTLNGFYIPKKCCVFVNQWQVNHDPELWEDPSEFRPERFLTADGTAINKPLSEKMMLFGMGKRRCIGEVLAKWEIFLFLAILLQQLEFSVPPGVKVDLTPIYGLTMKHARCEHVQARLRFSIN
# Cytochrome P450 2C8 [12] = target: T5, Cytochrome P450 2C8 (Homo sapiens, UniProt P10632); assay: Inhibition of CYP2C8 (unknown origin) at 10 uM; type: ADME; summary of the method: as §2
# T5 sequence (P10632 whole entry): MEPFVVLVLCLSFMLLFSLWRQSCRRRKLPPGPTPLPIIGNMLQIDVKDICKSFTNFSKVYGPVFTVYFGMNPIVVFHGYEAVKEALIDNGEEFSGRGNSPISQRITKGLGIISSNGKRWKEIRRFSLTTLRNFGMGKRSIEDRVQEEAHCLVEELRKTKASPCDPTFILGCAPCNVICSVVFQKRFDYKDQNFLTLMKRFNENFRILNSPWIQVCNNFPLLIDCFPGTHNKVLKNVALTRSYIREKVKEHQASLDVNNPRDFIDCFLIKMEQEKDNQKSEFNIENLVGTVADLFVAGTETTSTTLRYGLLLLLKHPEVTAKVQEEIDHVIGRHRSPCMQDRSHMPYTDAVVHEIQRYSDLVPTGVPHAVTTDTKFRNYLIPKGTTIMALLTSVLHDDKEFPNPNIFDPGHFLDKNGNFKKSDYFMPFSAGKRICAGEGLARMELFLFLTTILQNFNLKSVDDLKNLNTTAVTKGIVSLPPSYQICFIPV
# [13] = Oral bioavailability in rat at 5 mg/kg; type: ADME, organism-based; settings: in vivo
# [14] = target: D(1A) dopamine receptor (Homo sapiens) (UniProt P21728); assay: Inhibition of human dopamine D1 receptor at 10 uM; summary of the method: as §3
# Cytochrome P450 2B6 [15] = target: T6, Cytochrome P450 2B6 (Homo sapiens, UniProt P20813); assay: Inhibition of CYP2B6 (unknown origin) at 10 uM; type: ADME; summary of the method: as §2
# T6 sequence (P20813 whole entry): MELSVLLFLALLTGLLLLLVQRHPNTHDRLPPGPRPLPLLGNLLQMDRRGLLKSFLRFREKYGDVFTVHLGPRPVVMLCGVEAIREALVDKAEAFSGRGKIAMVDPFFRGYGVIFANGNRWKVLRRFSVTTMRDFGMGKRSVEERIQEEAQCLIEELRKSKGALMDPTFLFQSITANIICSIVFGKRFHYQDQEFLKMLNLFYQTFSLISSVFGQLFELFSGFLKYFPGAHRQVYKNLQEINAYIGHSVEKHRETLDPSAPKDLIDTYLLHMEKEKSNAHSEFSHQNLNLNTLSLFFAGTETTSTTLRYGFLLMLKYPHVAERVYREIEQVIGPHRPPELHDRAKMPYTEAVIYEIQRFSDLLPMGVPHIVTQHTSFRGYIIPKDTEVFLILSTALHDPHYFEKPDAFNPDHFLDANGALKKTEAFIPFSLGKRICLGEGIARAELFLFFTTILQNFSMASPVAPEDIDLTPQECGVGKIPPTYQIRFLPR
# Cytochrome P450 2D6 [16] = target: T3, Cytochrome P450 2D6; assay: Inhibition of CYP2D6 (unknown origin); type: ADME; summary of the method: as §2
# [17] = target: Muscarinic acetylcholine receptor M2 (Homo sapiens) (UniProt P08172); assay: Inhibition of human muscarinic M2 receptor at 10 uM; summary of the method: as §3
# Cytochrome P450 3A4 [18] = target: T7, Cytochrome P450 3A4 (Homo sapiens, UniProt P08684); assay: Inhibition of CYP3A4 (unknown origin); type: ADME; summary of the method: as §2
# T7 sequence (P08684 whole entry): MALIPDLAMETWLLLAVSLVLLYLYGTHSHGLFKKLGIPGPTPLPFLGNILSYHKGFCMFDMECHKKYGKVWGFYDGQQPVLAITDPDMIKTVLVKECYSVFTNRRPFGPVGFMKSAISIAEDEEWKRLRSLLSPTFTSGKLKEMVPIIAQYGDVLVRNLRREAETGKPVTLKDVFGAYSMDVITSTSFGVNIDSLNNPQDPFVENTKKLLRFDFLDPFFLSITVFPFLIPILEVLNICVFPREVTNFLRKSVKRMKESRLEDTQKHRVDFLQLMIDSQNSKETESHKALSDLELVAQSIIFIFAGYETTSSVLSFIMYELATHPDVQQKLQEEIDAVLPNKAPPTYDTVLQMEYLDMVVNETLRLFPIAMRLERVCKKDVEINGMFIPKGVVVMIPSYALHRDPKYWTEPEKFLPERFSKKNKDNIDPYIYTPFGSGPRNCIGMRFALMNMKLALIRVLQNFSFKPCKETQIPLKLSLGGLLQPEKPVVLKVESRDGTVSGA
# [19] = target: Prostaglandin F2-alpha receptor (Homo sapiens) (UniProt P43088); assay: Inhibition of prostaglandin FP receptor (unknown origin) at 10 uM; summary of the method: as §3
# Cytochrome P450 1A2 [20] = target: T4, Cytochrome P450 1A2; assay: Inhibition of CYP1A2 (unknown origin); type: ADME; summary of the method: as §2
# [21] = target: L-type calcium channel dihydropyridine binding site (Homo sapiens, UniProt O60840+Q01668+Q13698+Q13936); assay: Inhibition of L-type calcium channel dihydropyridine binding site (unknown origin) at 10 uM; type: protein assay; summary of the method: as §3
# Cytochrome P450 2C8 [22] = target: T5, Cytochrome P450 2C8; assay: Inhibition of CYP2C8 (unknown origin); type: ADME; summary of the method: as §2
# [23] = target: Adrenergic receptor alpha-1 (Rattus norvegicus) (UniProt P15823+P23944+P43140); assay: Inhibition of rat adrenergic alpha1 receptor at 10 uM; summary of the method: as §3
# [24] = target: L-type calcium channel verapamil binding site (Homo sapiens, UniProt O60840+Q01668+Q13698+Q13936); assay: Inhibition of L-type calcium channel verapamil binding site (unknown origin) at 10 uM; type: protein assay; summary of the method: as §3
# [25] = Half life in dog at 5 mg/kg, po; type: ADME, organism-based, Canis lupus familiaris; settings: in vivo; summary of the method: as §1
# [26] = target: L-type calcium channel diltiazem binding site (Homo sapiens, UniProt O60840+Q01668+Q13698+Q13936); assay: Inhibition of L-type calcium channel diltiazem binding site (unknown origin) at 10 uM; type: protein assay; summary of the method: as §3
# Cytochrome P450 2C19 [27] = target: T2, Cytochrome P450 2C19; assay: Inhibition of CYP2C19 (unknown origin); type: ADME; summary of the method: as §2
# [28] = target: Thromboxane A2 receptor (Homo sapiens) (UniProt P21731); assay: Inhibition of prostaglandin TP receptor (unknown origin) at 10 uM; summary of the method: as §3
# Thromboxane A2 receptor (Homo sapiens), sequence (P21731 whole entry): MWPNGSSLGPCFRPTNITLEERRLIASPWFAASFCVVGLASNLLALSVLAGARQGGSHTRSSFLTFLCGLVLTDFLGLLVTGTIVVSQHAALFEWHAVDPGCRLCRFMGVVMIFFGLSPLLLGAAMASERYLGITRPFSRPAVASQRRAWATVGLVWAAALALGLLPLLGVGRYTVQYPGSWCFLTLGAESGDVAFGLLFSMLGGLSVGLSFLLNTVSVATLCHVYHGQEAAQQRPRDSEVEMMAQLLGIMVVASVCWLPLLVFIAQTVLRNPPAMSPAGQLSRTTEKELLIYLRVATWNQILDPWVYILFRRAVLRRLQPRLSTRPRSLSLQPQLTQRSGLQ
# [29] = target: D(2) dopamine receptor (Homo sapiens) (UniProt P14416); assay: Inhibition of human dopamine D2 short receptor at 10 uM; summary of the method: as §3
# D(2) dopamine receptor (Homo sapiens), sequence (P14416 whole entry): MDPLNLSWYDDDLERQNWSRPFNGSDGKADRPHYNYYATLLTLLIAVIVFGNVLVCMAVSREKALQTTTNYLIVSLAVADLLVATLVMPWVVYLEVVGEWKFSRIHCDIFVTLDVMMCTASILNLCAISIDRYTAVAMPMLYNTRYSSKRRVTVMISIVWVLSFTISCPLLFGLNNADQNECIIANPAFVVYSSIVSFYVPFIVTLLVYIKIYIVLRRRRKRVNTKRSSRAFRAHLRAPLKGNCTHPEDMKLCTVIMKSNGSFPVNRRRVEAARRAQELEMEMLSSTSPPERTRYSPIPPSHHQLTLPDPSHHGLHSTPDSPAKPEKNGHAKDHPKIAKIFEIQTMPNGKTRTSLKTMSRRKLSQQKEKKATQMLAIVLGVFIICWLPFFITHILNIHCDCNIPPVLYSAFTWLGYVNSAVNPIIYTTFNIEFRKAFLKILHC
# [30] = target: Muscarinic acetylcholine receptor M3 (Homo sapiens) (UniProt P20309); assay: Inhibition of human muscarinic M3 receptor at 10 uM; summary of the method: as §3
# [31] = target: Acetylcholinesterase (Homo sapiens) (UniProt P22303); assay: Inhibition of human acetylcholinesterase at 10 uM
# Rattus norvegicus [32] = assay: Antiinflammatory activity in rat adjuvant induced arthritis model assessed as suppression of Mycobacterium tuberculosis H37 RA induced paw swelling at 30 mg/kg measured from day 11 to 15 relative to vehicle control; type: functional, organism-based
# Summary of the method: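 Rat adjuvant-induced arthritis: paw widths measured, then 0.25 mg adjuvant (Mycobacterium tuberculosis H37 RA) in 100 µl mineral oil given intradermally at tail base (day 0). On day 11, width of both paws was re-measured as percent change from day 0, and rats were randomized on this and body weight before dosing. Rats were euthanized day 15 without further dosing and paw width measured.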
# Cytochrome P450 3A4 [33] = target: T7, Cytochrome P450 3A4; assay: Inhibition of CYP3A4 (unknown origin) at 10 uM; type: ADME; summary of the method: as §2
# [34] = target: Mu-type opioid receptor (Homo sapiens) (UniProt P35372); assay: Inhibition of human Mu-type opioid receptor 10 uM; summary of the method: as §3
# [35] = target: Prostacyclin receptor (Homo sapiens) (UniProt P43119); assay: Inhibition of prostaglandin IP receptor (unknown origin) at 10 uM; summary of the method: as §3
# [36] = Clearance in rat at 1 mg/kg, iv; type: ADME, organism-based; settings: in vivo; summary of the method: as §1
# [37] = Volume of distribution at steady state in dog at 1 mg/kg, iv or 5 mg/kg, po; type: ADME, organism-based, Canis lupus familiaris; settings: in vivo, read-out: Vdss
# [38] = AUC in dog at 5 mg/kg, po; type: ADME, organism-based, Canis lupus familiaris; settings: in vivo; summary of the method: as §1
# [39] = target: Beta-1 adrenergic receptor (Homo sapiens) (UniProt P08588); assay: Inhibition of human adrenergic beta1 receptor at 10 uM; summary of the method: as §3
# Beta-1 adrenergic receptor (Homo sapiens), sequence (P08588 whole entry, looked up): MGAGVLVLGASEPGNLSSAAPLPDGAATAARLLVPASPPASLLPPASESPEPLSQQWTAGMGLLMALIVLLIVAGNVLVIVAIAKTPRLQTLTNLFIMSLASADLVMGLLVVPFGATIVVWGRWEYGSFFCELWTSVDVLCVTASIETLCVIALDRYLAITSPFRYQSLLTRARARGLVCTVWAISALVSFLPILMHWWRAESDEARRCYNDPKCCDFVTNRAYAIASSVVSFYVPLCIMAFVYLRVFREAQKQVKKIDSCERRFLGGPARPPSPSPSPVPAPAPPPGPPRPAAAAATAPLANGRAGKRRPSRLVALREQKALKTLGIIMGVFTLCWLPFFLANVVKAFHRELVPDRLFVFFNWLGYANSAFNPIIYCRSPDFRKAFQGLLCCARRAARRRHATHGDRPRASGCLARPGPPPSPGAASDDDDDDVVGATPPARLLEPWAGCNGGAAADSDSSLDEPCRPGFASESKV
# [40] = Cmax in dog at 5 mg/kg, po; type: ADME, organism-based, Canis lupus familiaris; design: dose 5 mg/kg, route oral; settings: in vivo; summary of the method: as §1
# [41] = Oral bioavailability in dog at 5 mg/kg; type: ADME, organism-based, Canis lupus familiaris; settings: in vivo
# [42] = target: Prostaglandin G/H synthase 1 (Homo sapiens) (UniProt P23219); assay: Inhibition of COX1 (unknown origin) at 10 uM; summary of the method: as §3
# Cytochrome P450 2B6 [43] = target: T6, Cytochrome P450 2B6; assay: Inhibition of CYP2B6 (unknown origin); type: ADME; summary of the method: as §2
# [44] = Aqueous solubility of compound at pH 6 at 2 mM after 20 hrs by HPLC; type: physicochemical; settings: aqueous medium
# Summary of the method: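 Samples in DMSO dried 12 h, then redissolved at pH 6 at a 2 mM target concentration. Stirred 20 h, filtered through 0.7 µm GF filter. Filtrate concentration measured by HPLC against a DMSO standard curve.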
# [45] = Cmax in rat at 5 mg/kg, po; type: ADME, organism-based; design: dose 5 mg/kg, route oral; settings: in vivo; summary of the method: as §1
# [46] = target: Voltage-gated inwardly rectifying potassium channel KCNH2 (Homo sapiens, UniProt Q12809); assay: Inhibition of human ERG up to 100 uM by [H3]-astemizole binding assay
# Summary of the method: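 hERG activity measured as displacement of [3H]-astemizole binding, compound tested up to 100 µM.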
# [47] = target: Sodium-dependent noradrenaline transporter (Homo sapiens) (UniProt P23975); assay: Inhibition of human norepinephrine transporter at 10 uM
# [48] = Volume of distribution at steady state in rat at 1 mg/kg, iv or 5 mg/kg, po; type: ADME, organism-based; settings: in vivo, read-out: Vdss
# [49] = target: Adrenergic receptor alpha-2 (Rattus norvegicus) (UniProt P22086+P19328+P22909); assay: Inhibition of rat adrenergic alpha2 receptor at 10 uM; summary of the method: as §3
# [50] = target: Beta-2 adrenergic receptor (Homo sapiens) (UniProt P07550); assay: Inhibition of human adrenergic beta2 receptor at 10 uM; summary of the method: as §3
# [51] = target: Histamine H1 receptor (Homo sapiens) (UniProt P35367); assay: Inhibition of human histamine H1 receptor at 10 uM; summary of the method: as §3
smiles,measurement,setting,value
Cc1ccc(N2CCC(O)CC2)nc1C(=O)Nc1c(C)cc(C(=O)O)cc1C,clearance,[1],10 mL/min/kg
same,IC50,Cytochrome P450 2C9 [2],> 10 µM
same,inhibition,[3],inactive
same,half-life,[4],306 min
same,inhibition (INH),Cytochrome P450 2C9 [5],Not Active
same,inhibition (INH),Cytochrome P450 2C19 [6],Not Active
same,inhibition,[7],inactive
same,Activity,Rattus norvegicus [8],Dose-dependent effect
same,AUC,[9],9670 ng·h/mL
same,inhibition (INH),Cytochrome P450 2D6 [10],Not Active
same,inhibition (INH),Cytochrome P450 1A2 [11],Not Active
same,inhibition (INH),Cytochrome P450 2C8 [12],Not Active
same,bioavailability,[13],34%
same,inhibition,[14],14%
same,inhibition (INH),Cytochrome P450 2B6 [15],Not Active
same,IC50,Cytochrome P450 2D6 [16],> 10 µM
same,inhibition,[17],6%
same,IC50,Cytochrome P450 3A4 [18],> 10 µM
same,inhibition,[19],inactive
same,IC50,Cytochrome P450 1A2 [20],> 10 µM
same,inhibition at 10 µM,[21],-39%
same,IC50,Cytochrome P450 2C8 [22],> 10 µM
same,inhibition,[23],-8%
same,inhibition at 10 µM,[24],1%
same,half-life,[25],306 min
same,inhibition at 10 µM,[26],-23%
same,IC50,Cytochrome P450 2C19 [27],> 10 µM
same,inhibition,[28],inactive
same,inhibition,[29],5%
same,inhibition,[30],0%
same,inhibition,[31],7%
same,Activity,Rattus norvegicus [32],Active
same,inhibition (INH),Cytochrome P450 3A4 [33],Not Active
same,inhibition,[34],-8%
same,inhibition,[35],inactive
same,clearance,[36],3 mL/min/kg
same,Vd,[37],1.73 L/kg
same,AUC,[38],6320 ng·h/mL
same,inhibition,[39],3%
same,Cmax,[40],1870 ng/mL
same,bioavailability,[41],75%
same,inhibition,[42],inactive
same,IC50,Cytochrome P450 2B6 [43],> 10 µM
same,"solubility at 20 h, 2000 µM",[44],762 µg/mL
same,Cmax,[45],3100 ng/mL
same,inhibition (INH),[46],Not Active
same,inhibition,[47],7%
same,Vd,[48],0.34 L/kg
same,inhibition,[49],-4%
same,inhibition,[50],-2%
same,inhibition,[51],-3%
